Source: PubChem BioAssay
Hits are enriched below; roughly 4.6% of the tested compounds scored in any of these assays.
TAAR1 antagonist: human TAAR1 antagonists, primary screen, Fluo-8 calcium fluorescence, CHO RD-HGA16 cells. hit rate 1.5% among 360,000. AID 624466, 2012. inhibition, % at 3 µM. antagonist;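 active means inhibition above a per-plate cutoff, the mean inhibition of test compounds on that plate plus 3 SD, cut at about 49% in these data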
Target sequence (Q96RJ0 whole entry, looked up): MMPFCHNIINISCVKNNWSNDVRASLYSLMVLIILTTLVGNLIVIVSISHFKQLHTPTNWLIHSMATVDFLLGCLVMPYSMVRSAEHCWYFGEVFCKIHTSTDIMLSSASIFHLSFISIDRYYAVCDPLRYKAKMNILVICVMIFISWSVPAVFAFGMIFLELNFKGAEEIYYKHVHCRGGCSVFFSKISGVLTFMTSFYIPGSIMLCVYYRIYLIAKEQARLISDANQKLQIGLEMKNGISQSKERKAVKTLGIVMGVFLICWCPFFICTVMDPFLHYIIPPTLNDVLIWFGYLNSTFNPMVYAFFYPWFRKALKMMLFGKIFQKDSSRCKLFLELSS
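System: RD-HGA16 CHO cells with stable hTAAR1 and Gα16 | Probe or stimulus: EC80 β-phenethylamine stimulus | Dosing: 3 µM, single point | Times: Dye loading 75 min at 37 °C, then 30 min room temperature | Measured by: Fluo-8 calcium-sensitive fluorescence | Read-out basis: % inhibition of agonist calcium response | Replicates: n of 1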
OX1R antag-1: antagonists of human orexin 1 receptor (OX1R); inhibition, % at 6.6 µM; OX1R-expressing cells, FRET antagonist read-out; hit rate 1.8% among 330,000; Orexin/Hypocretin receptor type 1 (Homo sapiens), O43613; in the data active means inhibition mostly above about 38%, no sharp cut-off; inactive means mostly below about 40%
GPR7 antagonist: GPR7 receptor antagonists, primary screen, cell-based, fluorescence, single concentration. GPR7-expressing cells, fluorescence antagonist assay. inhibition, % at 4.4 µM. Neuropeptides B/W receptor type 1 (Homo sapiens), P48145. hit rate 1.1% among 290,000. AID 1861, 2009; in the data active means inhibition above about 16%, passing the limit was not always enough;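 further: cells stimulated with the agonist NPW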
Target sequence (P48145 whole entry, looked up): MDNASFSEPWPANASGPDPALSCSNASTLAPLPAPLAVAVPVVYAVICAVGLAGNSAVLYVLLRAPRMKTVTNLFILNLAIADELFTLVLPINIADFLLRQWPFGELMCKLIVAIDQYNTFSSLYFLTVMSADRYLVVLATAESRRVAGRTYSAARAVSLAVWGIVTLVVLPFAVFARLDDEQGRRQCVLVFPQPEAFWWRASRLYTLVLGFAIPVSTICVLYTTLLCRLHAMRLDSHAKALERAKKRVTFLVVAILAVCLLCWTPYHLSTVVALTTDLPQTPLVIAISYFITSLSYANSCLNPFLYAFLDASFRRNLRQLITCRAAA
CHO parental Ca: ATP-evoked calcium signal inhibitors, parental CHO, primary screen, counter-screen for OX1R antagonist project, cell-based, fluorescence, Fluo-8 calcium dye | inhibition, % at 5.6 µM | parental CHO-K1, ATP-induced calcium, Fluo-8 fluorescence | hit rate 0.63% among 330,000;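 active means inhibition above that plate's mean sample inhibition plus 3 SD, cut at about 26% in these data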
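material = parental CHO cells | also added = ATP as calcium-mobilizing challenge | dosing = single point at 5.6 µM | detection = intracellular calcium via Fluo-8 no-wash fluorescent dye | read-out = % inhibition | benchmarks = low control ATP plus DMSO, high control DMSO only | repeats = one well per compound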
OX1R antag-2: OX1R (HCRTR1) antagonists, primary screen, fluorescence, CHO/OX1R cells, Fluo-8 calcium, orexin A. inhibition, % at 5 µM. Fluo-8 calcium fluorescence. hit rate 0.43% among 330,000. Orexin/Hypocretin receptor type 1 (Homo sapiens), O43613;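 active means inhibition above its plate's threshold, mean inhibition of all tested compounds on the plate plus 3 SD, cut at about 37% in these data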
TAAR1 ag: human TAAR1 agonists, primary screen, Fluo-8 calcium fluorescence, CHO RD-HGA16 cells; Trace amine-associated receptor 1 (Homo sapiens), Q96RJ0; vehicle wells 0%, saturating PEA agonist 100%; activation, % at 3 µM; hit rate 0.99% among 360,000;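 active means activation above the mean activation of all test compounds in the run plus 3 SD, cut at about 38% in these data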
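Benchmarks: low control DMSO, high control PEA (EC100); System: CHO RD-HGA16 cells carrying human TAAR1 plus Gα16; Detection: Fluo-8 fluorescence, 5 s baseline then 140 s kinetic read; Schedule: 17-24 h plating, Fluo-8 75 min 37 °C, 30 min RT; Read-out basis: % activation from peak over basal fluorescence ratio, DMSO-to-PEA scaled.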
OX1R HTRF confirm: OX1R (HCRTR1) antagonists, confirmation, cell-based, HTRF; hit rate 49% among 1,800; OX1R-expressing cells, HTRF antagonist assay; inhibition, % at 6.6 µM; shares compounds with OX1R antag-1; AID 492964, 2010; in the data active means inhibition above about 55%;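 further: CHO cells expressing OX1R stimulated with orexin A at about EC80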
CHO-K1 HTRF: signal inhibition in parental CHO-K1 cells, counter-screen for OX1R antagonist project, cell-based, HTRF. shares compounds with OX1R antag-1. HTRF counterscreen. inhibition, % at 6.6 µM. hit rate 48% among 1,800. AID 493232, 2011; in the data active means inhibition above about 17%
Numbers stand for hits; . = inactive; / = no result given.

SMILES	TAAR1 antagonist	OX1R antag-1	GPR7 antagonist	CHO parental Ca	OX1R antag-2	TAAR1 ag	OX1R HTRF confirm	CHO-K1 HTRF
CC(Sc1ccc(S(=O)(=O)N2CCCCCC2)cn1)C(N)=O (stereo not drawn)	.	/	/	/	/	.	/	/
O=C(Nc1ccc2nc(-c3ccccc3)oc2c1)c1ccco1	.	94	.	.	.	.	85	.
COc1cccc2c1Oc1ncccc1N(C(=O)CCC(=O)NCc1ccccc1)C2	.	.	.	.	.	.	/	/
CC(=O)Nc1cccc(-c2cc(NC=O)c3ncc(-c4ccc(C(C)=O)cc4)n3c2)c1	.	/	/	/	/	.	/	/
CCN(CC)c1ccc(N=Nc2nn(C)c(C)c2[N+](=O)[O-])cc1	.	88	.	.	.	.	.	29
CC(OC(=O)Cc1n[nH]c(=O)c2ccccc12)C(=O)N(C)c1ccccc1 (stereo not drawn)	.	/	/	/	/	.	/	/
COC(=O)c1cc2c(c3c4cc(F)ccc4n(S(=O)(=O)c4ccc(C)cc4)c13)C(=O)N(Cc1ccc(N(C)C)cc1)C2	.	/	/	/	/	.	/	/
[O-][n+]1c2ccccc2[n+]([O-])c2cc(O)ccc21	.	92	.	.	.	.	63	111
COc1ccc(/C=C2\SC(=S)N(CCCCCC(=O)Nc3cc(C)on3)C2=O)cc1OC	.	.	.	.	.	.	/	/
CC(=O)Nc1cccc(-c2csc(Nc3cc(C)ccn3)n2)c1	.	.	.	.	.	.	/	/
N#CC1=C(N)Oc2c(ccc3cccnc23)C1c1cccnc1 (stereo not drawn)	.	96	.	.	.	.	.	.
O=[N+]([O-])c1c(NCCO)cc(N2CCCCC2)c2nonc12	.	90	.	.	.	.	.	39
Cc1ccc(C(=O)N/C(=C/c2ccc(-c3cccc([N+](=O)[O-])c3)o2)C(=O)NC(C)(C)C)cc1	.	85	.	.	.	.	69	.
COc1ccc(/C=C/C(=O)O/N=C(\N)c2ccccc2)cc1OC	.	81	.	.	.	.	.	.
CCC(=O)N(C1=C(NC)C(=O)c2ccccc2C1=O)C(C)C	.	80	.	.	.	.	66	64
N#C/C(=N\Nc1ccc(Cl)cc1)C(=N)N1CCCCC1	.	77.0	.	.	.	.	.	.
CCCn1c(SCC(=O)Nc2nnc(-c3ccccc3)s2)nnc1-c1ccccn1	.	78	.	.	.	.	65	.
Cc1ccc(CNc2nc(C)nc3sc4c(c23)CCC4)cc1	.	.	.	.	.	.	/	/
CN(CCO)C1=NS(=O)(=O)c2cc([N+](=O)[O-])ccc21	.	95	.	.	.	.	66	94
CCn1c(SCC(=O)N(C)CC(=O)Nc2ccc(OC)cc2)nnc1-c1ccco1	.	.	/	.	.	.	/	/
O=C(N[C@H]1c2ccccc2C[C@H]1O)[C@H]1O[C@@H](n2ccc(=O)[nH]c2=O)[C@H](O)[C@@H]1O	.	/	/	/	/	.	/	/
COc1ccc(CCN(C)CCc2ccc(OC)c(OC)c2)cc1OC	.	.	/	.	.	.	/	/
COCCNC(=O)C1CCCN(C(=O)/C=C/c2ccccc2)CC1 (stereo not drawn)	.	/	/	/	/	.	/	/
Cc1ccc(/C=c2\sc3n(c2=O)CN(c2cccc(Br)c2)CN=3)o1	.	80	.	.	.	.	.	.
CCCCOc1ccc(C(=O)NC2CCCCN(CCC)C2=O)cc1 (stereo not drawn)	.	/	/	/	/	.	/	/
SMILES	TAAR1 antagonist	OX1R antag-1	GPR7 antagonist	CHO parental Ca	OX1R antag-2	TAAR1 ag	OX1R HTRF confirm	CHO-K1 HTRF
COc1cc(N=c2oc3c(C)ncc(CO)c3cc2C(N)=O)cc(OC)c1OC	.	121	.	.	.	.	55	58
Cc1csc(NC(=O)c2ccc(OCC3CCCO3)cc2)n1 (stereo not drawn)	.	.	.	.	.	.	/	/
O=C1c2ccccc2S(=O)(=O)c2cc(C(=O)N3CCC(N4CCCC4)CC3)ccc21	.	101	/	.	.	.	.	88
O=[n+]1cc(-c2cc3ccccc3o2)n([O-])c2c1CCCC2	.	89.1	/	.	.	.	.	43.8
COC(=O)c1cccc(Nc2cc(C)n(-c3cccc(C(=O)OC)c3)c(=O)c2)c1	.	/	/	/	/	.	/	/
CCc1cc[n+](C2=C([O-])c3ccccc3C(=O)/C2=N\S(=O)(=O)c2cccs2)cc1	.	149	.	.	.	.	56	80
Cc1ccc2nc(-c3cccc(SC4CCCCC4)c3)c(NC3CCCCC3)n2c1	.	.	/	.	.	.	/	/
CC(C)c1ccc(NC(=O)CCCN2C(=S)NC(C)(C)CC2C)cc1 (stereo not drawn)	.	100	.	.	.	.	.	.
O=C(NC1CCCCC1)c1sc(=S)n2c1[nH]c(=O)c1ccccc12	.	82.2	.	.	.	.	56.2	.
CC(=O)Nc1c2c3c(cccc3n(C)c1=O)C(=O)c1ccccc1-2	.	154	.	.	.	.	.	65
CCCCNC(=O)C1(C)CCCCN1C(=O)c1ccc2c(c1)C(C)(C)CCC2(C)C (stereo not drawn)	.	/	/	/	/	.	/	/
Cc1ccnc(NC(=O)c2ccc([N+](=O)[O-])o2)c1	.	94	.	.	.	.	.	68
CCOC(=O)/C(C#N)=C\C=C1C=CN(C)C=C1	.	99.9	.	.	.	.	.	62.2
CCc1nc2ccc(C(=O)N(CC)CCN(C)C)cn2c1N(C)Cc1nccs1	.	/	/	/	/	.	/	/
O=C(Nc1nnc(-c2ccccc2Cl)o1)c1ccco1	.	.	.	.	.	.	/	/
O=C(NCCO)c1ccc2c(c1)S(=O)(=O)c1ccccc1C2=O	.	108	.	.	.	.	65	67
CCOc1ccc(N(CC(=O)Nc2c(C)cc(C)cc2C)C2=NC3CS(=O)(=O)CC3S2)cc1 (stereo not drawn)	.	/	/	/	/	.	/	/
CC(=O)c1cc2c(cc1F)C(C)(C)CCC2(C)C	.	/	/	/	/	.	/	/
CCCCNc1ccc(S(N)(=O)=O)cc1[N+](=O)[O-]	/	.	.	.	.	/	/	/
COc1ccccc1CNS(=O)(=O)c1cc(C)ccc1OC	.	.	.	.	.	.	/	/
